From ChEMBL document CHEMBL1131521, “Structure-activity relationships for 1-phenylbenzimidazoles as selective ATP site inhibitors of the platelet-derived growth factor receptor” (J Med Chem, 1998)

What was measured:
[1] = target: Platelet-derived growth factor receptor beta (Mus musculus, UniProt P05622); assay: Inhibition of phosphorylation of a random glutamate/tyrosine copolymer in lysates of transfected Sf9 insect cells overexpressing mouse platelet-derived growth factor receptor beta
Outline: (§1)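 Kinase source was lysate of transfected Sf9 insect cells overexpressing the receptor. Substrate was a random glutamate/tyrosine (4:1) copolymer, and the read-out was its phosphorylation. IC50 was the drug concentration (µM) giving inhibition.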

[2] = target: Fibroblast growth factor receptor 1 (Homo sapiens, UniProt P11362); assay: Inhibition of phosphorylation of a random glutamate/tyrosine copolymer in lysates of transfected Sf9 insect cells overexpressing human fibroblast growth factor receptor 1; outline: as §1
Sequence of Fibroblast growth factor receptor 1 (P11362 whole entry): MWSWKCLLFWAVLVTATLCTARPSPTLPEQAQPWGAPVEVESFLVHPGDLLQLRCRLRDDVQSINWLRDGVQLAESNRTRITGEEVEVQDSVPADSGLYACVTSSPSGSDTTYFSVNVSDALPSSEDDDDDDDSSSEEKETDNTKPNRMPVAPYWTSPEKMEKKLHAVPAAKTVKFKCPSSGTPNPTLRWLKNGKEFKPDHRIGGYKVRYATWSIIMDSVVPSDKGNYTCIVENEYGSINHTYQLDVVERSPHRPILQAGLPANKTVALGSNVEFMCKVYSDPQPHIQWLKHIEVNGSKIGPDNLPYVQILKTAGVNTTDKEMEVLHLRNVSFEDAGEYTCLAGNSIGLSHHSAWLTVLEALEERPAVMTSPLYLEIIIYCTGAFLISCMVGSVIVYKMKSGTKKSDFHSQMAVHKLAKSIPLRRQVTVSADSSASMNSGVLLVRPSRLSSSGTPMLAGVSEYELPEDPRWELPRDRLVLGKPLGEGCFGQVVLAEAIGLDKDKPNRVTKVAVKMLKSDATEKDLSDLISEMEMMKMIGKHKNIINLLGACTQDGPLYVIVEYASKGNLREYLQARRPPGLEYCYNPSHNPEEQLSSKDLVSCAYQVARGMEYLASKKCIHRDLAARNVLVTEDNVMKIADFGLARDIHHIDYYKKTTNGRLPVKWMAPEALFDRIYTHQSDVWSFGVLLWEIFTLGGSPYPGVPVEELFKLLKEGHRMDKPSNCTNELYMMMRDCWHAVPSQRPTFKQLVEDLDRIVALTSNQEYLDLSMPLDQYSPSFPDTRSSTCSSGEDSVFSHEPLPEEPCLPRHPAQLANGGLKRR

[3] = target: Platelet-derived growth factor receptor (PDGFr) (Rattus norvegicus, UniProt P20786+Q05030); assay: Inhibition of PDGF-stimulated Platelet-derived growth factor receptor autophosphorylation in rat aorta vascular smooth muscle cells.; format: functional
Outline: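 Rat aortic vascular smooth muscle cells, serum-starved, were exposed to compound for 2 h before stimulation with PDGF-BB at 25 ng/mL. Cell lysates or immunoprecipitates were analysed by Western blot with anti-phosphotyrosine antibody.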

Sequence of Platelet-derived growth factor receptor beta (P05622 whole entry): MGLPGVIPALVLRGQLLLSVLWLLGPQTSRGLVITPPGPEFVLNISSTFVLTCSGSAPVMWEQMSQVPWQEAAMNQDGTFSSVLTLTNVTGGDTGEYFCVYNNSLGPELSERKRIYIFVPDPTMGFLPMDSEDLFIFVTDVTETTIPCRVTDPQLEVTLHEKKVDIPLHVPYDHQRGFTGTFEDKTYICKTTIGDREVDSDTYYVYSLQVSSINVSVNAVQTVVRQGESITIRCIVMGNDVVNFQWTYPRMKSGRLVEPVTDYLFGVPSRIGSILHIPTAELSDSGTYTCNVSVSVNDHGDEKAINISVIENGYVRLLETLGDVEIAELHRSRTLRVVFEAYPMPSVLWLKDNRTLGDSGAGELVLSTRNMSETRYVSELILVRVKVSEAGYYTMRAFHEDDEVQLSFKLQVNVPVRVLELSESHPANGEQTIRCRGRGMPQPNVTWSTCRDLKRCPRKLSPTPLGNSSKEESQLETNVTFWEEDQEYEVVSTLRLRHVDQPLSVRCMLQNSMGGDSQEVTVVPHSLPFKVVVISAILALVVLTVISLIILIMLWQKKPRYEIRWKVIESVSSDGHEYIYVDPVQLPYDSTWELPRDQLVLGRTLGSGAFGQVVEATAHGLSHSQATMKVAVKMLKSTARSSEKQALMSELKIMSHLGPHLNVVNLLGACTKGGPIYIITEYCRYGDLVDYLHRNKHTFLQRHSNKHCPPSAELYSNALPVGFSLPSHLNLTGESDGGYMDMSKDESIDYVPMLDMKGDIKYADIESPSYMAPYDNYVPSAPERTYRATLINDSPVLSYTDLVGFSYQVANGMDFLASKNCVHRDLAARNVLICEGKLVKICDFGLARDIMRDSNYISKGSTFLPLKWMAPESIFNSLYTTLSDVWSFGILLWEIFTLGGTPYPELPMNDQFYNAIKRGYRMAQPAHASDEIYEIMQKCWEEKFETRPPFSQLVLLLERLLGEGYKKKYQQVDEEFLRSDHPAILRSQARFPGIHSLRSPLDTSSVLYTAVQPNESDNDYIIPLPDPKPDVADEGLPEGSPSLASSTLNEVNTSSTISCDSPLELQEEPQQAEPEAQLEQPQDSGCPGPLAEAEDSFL

SMILES: O=C(O)c1ccc2ncn(-c3ccccc3)c2c1
- IC50 [1]: 50 µM
- IC50 [2]: 50 µM

SMILES: COc1cccc2c1ncn2-c1ccccc1
- IC50 [1]: 50 µM
- IC50 [2]: > 50 µM

SMILES: NC(=O)c1cccc2c1ncn2-c1ccccc1
- IC50 [1]: > 50 µM
- IC50 [2]: > 50 µM

SMILES: Cc1cccc2c1ncn2-c1ccccc1
- IC50 [1]: > 50 µM
- IC50 [2]: > 50 µM

SMILES: c1ccc(-n2ccc3ccccc32)cc1
- IC50 [1]: > 50 µM
- IC50 [2]: > 50 µM

SMILES: CC(=O)c1ccc2c(c1)ncn2-c1ccccc1
- IC50 [1]: 0.86 µM

SMILES: Clc1cccc(-n2cnc3ccccc32)c1
- IC50 [1]: 47 µM
- IC50 [2]: 50 µM

SMILES: O=C(O)c1cccc(-n2cnc3ccccc32)c1
- IC50 [1]: > 50 µM
- IC50 [2]: > 50 µM

SMILES: O=[N+]([O-])c1cccc2c1ncn2-c1ccccc1
- IC50 [1]: > 50 µM
- IC50 [2]: > 50 µM

SMILES: O=C(O)c1cccc2c1ncn2-c1ccccc1
- IC50 [1]: > 50 µM
- IC50 [2]: > 50 µM

SMILES: O=Cc1ccccc1-n1cnc2ccccc21
- IC50 [1]: > 50 µM
- IC50 [2]: > 50 µM

SMILES: Cc1nc2ccccc2n1-c1ccccc1
- IC50 [1]: > 50 µM
- IC50 [2]: > 50 µM

SMILES: O=[N+]([O-])c1cccc2ncn(-c3ccccc3)c12
- IC50 [1]: > 50 µM
- IC50 [2]: 40 µM

SMILES: Clc1cccc2ncn(-c3ccccc3)c12
- IC50 [1]: > 50 µM
- IC50 [2]: > 50 µM

SMILES: Oc1nc2ccccc2n1-c1ccccc1
- IC50 [1]: > 50 µM
- IC50 [2]: > 50 µM

SMILES: NC(=O)c1cccc2ncn(-c3ccccc3)c12
- IC50 [1]: > 50 µM
- IC50 [2]: > 50 µM

SMILES: c1ccc(-n2ncc3ccccc32)cc1
- IC50 [1]: > 50 µM
- IC50 [2]: > 50 µM

SMILES: O=Cc1cccc(-n2cnc3ccccc32)c1
- IC50 [2]: 50 µM

SMILES: O=C(O)c1ccccc1-n1cnc2ccccc21
- IC50 [1]: > 50 µM
- IC50 [2]: > 50 µM

SMILES: Cc1ccc2c(c1)ncn2-c1ccccc1
- IC50 [2]: 50 µM

SMILES: Nc1ccc2ncn(-c3ccccc3)c2c1
- IC50 [1]: 23 µM
- IC50 [2]: > 50 µM

SMILES: COC(=O)c1ccc2c(c1)ncn2-c1ccccc1
- IC50 [1]: 0.83 µM
- IC50 [3]: 0.15 µM

SMILES: COc1ccc(-n2cnc3ccccc32)cc1
- IC50 [1]: 13 µM
- IC50 [2]: > 50 µM

SMILES: Oc1ccc2ncn(-c3ccccc3)c2c1
- IC50 [2]: > 50 µM

SMILES: c1ccc(-n2cnc3cccnc32)cc1
- IC50 [1]: 28 µM
- IC50 [2]: > 50 µM

SMILES: Cc1ccccc1-n1cnc2ccccc21
- IC50 [1]: > 50 µM
- IC50 [2]: > 50 µM

SMILES: O=[N+]([O-])c1ccc2c(c1)ncn2-c1ccccc1
- IC50 [1]: 16 µM
- IC50 [2]: > 50 µM

SMILES: c1ccc(-n2nnc3ccccc32)cc1
- IC50 [1]: > 50 µM
- IC50 [2]: > 50 µM

SMILES: Clc1ccc2ncn(-c3ccccc3)c2c1
- IC50 [2]: > 50 µM

SMILES: Nc1ccccc1-n1cnc2ccccc21
- IC50 [1]: > 50 µM
- IC50 [2]: > 50 µM

SMILES: Clc1ccccc1-n1cnc2ccccc21
- IC50 [1]: > 50 µM
- IC50 [2]: > 50 µM

SMILES: CC(=O)c1ccccc1-n1cnc2ccccc21
- IC50 [1]: > 50 µM
- IC50 [2]: > 50 µM

SMILES: O=Cc1ccc(-n2cnc3ccccc32)cc1
- IC50 [1]: 13 µM
- IC50 [2]: > 50 µM

SMILES: COc1cccc2ncn(-c3ccccc3)c12
- IC50 [1]: 37 µM
- IC50 [2]: 50 µM

SMILES: Cc1cccc2ncn(-c3ccccc3)c12
- IC50 [1]: > 50 µM
- IC50 [2]: > 50 µM

SMILES: c1ccc(-c2nc3ccccc3[nH]2)cc1
- IC50 [1]: > 50 µM
- IC50 [2]: > 50 µM

SMILES: c1cncc(-n2cnc3ccccc32)c1
- IC50 [1]: > 50 µM
- IC50 [2]: > 50 µM

SMILES: O=C(c1ccccc1)n1cnc2ccccc21
- IC50 [1]: > 50 µM
- IC50 [2]: > 50 µM

SMILES: Clc1ccc(-n2cnc3ccccc32)cc1
- IC50 [1]: 50 µM
- IC50 [2]: > 50 µM

SMILES: CC(=O)c1ccc(-n2cnc3ccccc32)cc1
- IC50 [1]: 24 µM
- IC50 [2]: > 50 µM

SMILES: NC(=O)c1ccccc1-n1cnc2ccccc21
- IC50 [1]: > 50 µM
- IC50 [2]: > 50 µM

SMILES: COC(=O)c1cccc2ncn(-c3ccccc3)c12
- IC50 [1]: > 50 µM
- IC50 [2]: > 50 µM

SMILES: COC(=O)c1cccc2c1ncn2-c1ccccc1
- IC50 [1]: > 50 µM
- IC50 [2]: > 50 µM

SMILES: CC(=O)c1cccc(-n2cnc3ccccc32)c1
- IC50 [1]: 19 µM
- IC50 [2]: > 50 µM

SMILES: c1ccc(-n2cnc3ccccc32)nc1
- IC50 [1]: > 50 µM
- IC50 [2]: > 50 µM

SMILES: Nc1cccc(-n2cnc3ccccc32)c1
- IC50 [2]: > 50 µM

SMILES: c1ccc(-n2cnc3ccccc32)cc1
- IC50 [2]: > 50 µM
- IC50 [3]: 2.3 µM

SMILES: O=C(O)c1ccc(-n2cnc3ccccc32)cc1
- IC50 [1]: > 50 µM
- IC50 [2]: > 50 µM

SMILES: NC(=O)c1ccc(-n2cnc3ccccc32)cc1
- IC50 [1]: 23 µM
- IC50 [2]: > 50 µM

SMILES: COc1ccccc1-n1cnc2ccccc21
- IC50 [1]: > 50 µM
- IC50 [2]: > 50 µM

SMILES: O=[N+]([O-])c1ccc(-n2cnc3ccccc32)cc1
- IC50 [1]: 30 µM
- IC50 [2]: > 50 µM

SMILES: Cc1cccc(-n2cnc3ccccc32)c1
- IC50 [1]: 28 µM
- IC50 [2]: > 50 µM

SMILES: COc1cccc(-n2cnc3ccccc32)c1
- IC50 [1]: 25 µM
- IC50 [2]: 50 µM

SMILES: Nc1ccc(-n2cnc3ccccc32)cc1
- IC50 [2]: > 50 µM
- IC50 [3]: 2 µM

SMILES: c1ccc(Cn2cnc3ccccc32)cc1
- IC50 [1]: > 50 µM
- IC50 [2]: > 50 µM

SMILES: O=C(O)c1cccc2ncn(-c3ccccc3)c12
- IC50 [1]: > 50 µM
- IC50 [2]: > 50 µM

SMILES: Cc1ccc(-n2cnc3ccccc32)cc1
- IC50 [1]: > 50 µM
- IC50 [2]: > 50 µM

SMILES: Cc1ccc2ncn(-c3ccccc3)c2c1
- IC50 [1]: 40 µM
- IC50 [2]: > 50 µM

SMILES: Clc1cccc2c1ncn2-c1ccccc1
- IC50 [1]: > 50 µM
- IC50 [2]: > 50 µM

SMILES: O=[N+]([O-])c1ccccc1-n1cnc2ccccc21
- IC50 [1]: > 50 µM
- IC50 [2]: > 50 µM

SMILES: N#Cc1cccc(-n2cnc3ccccc32)c1
- IC50 [1]: > 50 µM
- IC50 [2]: > 50 µM

SMILES: COc1ccc2ncn(-c3ccccc3)c2c1
- IC50 [2]: > 50 µM
- IC50 [3]: > 10 µM

SMILES: Nc1nc2ccccc2n1-c1ccccc1
- IC50 [1]: > 50 µM
- IC50 [2]: > 50 µM

SMILES: N#Cc1ccc(-n2cnc3ccccc32)cc1
- IC50 [1]: 16 µM
- IC50 [2]: > 50 µM

SMILES: NC(=O)c1ccc2ncn(-c3ccccc3)c2c1
- IC50 [1]: 25 µM
- IC50 [2]: > 50 µM

SMILES: Oc1cccc2ncn(-c3ccccc3)c12
- IC50 [1]: > 50 µM
- IC50 [2]: 50 µM

SMILES: Nc1cccc2ncn(-c3ccccc3)c12
- IC50 [1]: > 50 µM
- IC50 [2]: > 50 µM

SMILES: Oc1ccccc1-n1cnc2ccccc21
- IC50 [1]: > 50 µM
- IC50 [2]: > 50 µM

SMILES: CCOC(=O)c1cccc(-n2cnc3ccccc32)c1
- IC50 [1]: > 50 µM
- IC50 [2]: > 50 µM

SMILES: O=[N+]([O-])c1ccc2ncn(-c3ccccc3)c2c1
- IC50 [1]: 50 µM
- IC50 [2]: 39 µM

SMILES: O=Cc1ccc2c(c1)ncn2-c1ccccc1
- IC50 [2]: > 50 µM

SMILES: c1ccc2c(c1)ncn2-c1ccncc1
- IC50 [1]: 12 µM
- IC50 [2]: > 50 µM

SMILES: NC(=O)c1ccc2c(c1)ncn2-c1ccccc1
- IC50 [1]: 16 µM

SMILES: c1ccc(C2=Nc3ccccc3NCC2)cc1
- IC50 [1]: > 50 µM
- IC50 [2]: > 50 µM

SMILES: NC(=O)c1cccc(-n2cnc3ccccc32)c1
- IC50 [1]: > 50 µM
- IC50 [2]: > 50 µM

SMILES: COC(=O)c1ccc2ncn(-c3ccccc3)c2c1
- IC50 [2]: > 50 µM

SMILES: N#Cc1ccccc1-n1cnc2ccccc21
- IC50 [1]: > 50 µM
- IC50 [2]: > 50 µM

SMILES: Nc1cccc2c1ncn2-c1ccccc1
- IC50 [1]: > 50 µM
- IC50 [2]: > 50 µM

SMILES: COC(=O)c1ccc(-n2cnc3ccccc32)cc1
- IC50 [2]: 50 µM

SMILES: O=[N+]([O-])c1cccc(-n2cnc3ccccc32)c1
- IC50 [1]: 16 µM
- IC50 [2]: 35 µM

SMILES: CCOC(=O)c1ccccc1-n1cnc2ccccc21
- IC50 [1]: > 50 µM
- IC50 [2]: > 50 µM

SMILES: Oc1cccc2c1ncn2-c1ccccc1
- IC50 [1]: 11 µM
- IC50 [2]: > 50 µM
- IC50 [3]: > 10 µM

SMILES: COc1ccc2c(c1)ncn2-c1ccccc1
- IC50 [1]: 0.43 µM
- IC50 [3]: 1.9 µM

SMILES: Oc1ccc2c(c1)ncn2-c1ccccc1
- IC50 [1]: 0.44 µM
- IC50 [3]: 0.13 µM
